Published values of several laboratories.
Lines come from different studies, so protocols differ.
Target: Dual specificity protein kinase TTK (TTK, Homo sapiens, UniProt P33981)
One construct used (P33981 1-857): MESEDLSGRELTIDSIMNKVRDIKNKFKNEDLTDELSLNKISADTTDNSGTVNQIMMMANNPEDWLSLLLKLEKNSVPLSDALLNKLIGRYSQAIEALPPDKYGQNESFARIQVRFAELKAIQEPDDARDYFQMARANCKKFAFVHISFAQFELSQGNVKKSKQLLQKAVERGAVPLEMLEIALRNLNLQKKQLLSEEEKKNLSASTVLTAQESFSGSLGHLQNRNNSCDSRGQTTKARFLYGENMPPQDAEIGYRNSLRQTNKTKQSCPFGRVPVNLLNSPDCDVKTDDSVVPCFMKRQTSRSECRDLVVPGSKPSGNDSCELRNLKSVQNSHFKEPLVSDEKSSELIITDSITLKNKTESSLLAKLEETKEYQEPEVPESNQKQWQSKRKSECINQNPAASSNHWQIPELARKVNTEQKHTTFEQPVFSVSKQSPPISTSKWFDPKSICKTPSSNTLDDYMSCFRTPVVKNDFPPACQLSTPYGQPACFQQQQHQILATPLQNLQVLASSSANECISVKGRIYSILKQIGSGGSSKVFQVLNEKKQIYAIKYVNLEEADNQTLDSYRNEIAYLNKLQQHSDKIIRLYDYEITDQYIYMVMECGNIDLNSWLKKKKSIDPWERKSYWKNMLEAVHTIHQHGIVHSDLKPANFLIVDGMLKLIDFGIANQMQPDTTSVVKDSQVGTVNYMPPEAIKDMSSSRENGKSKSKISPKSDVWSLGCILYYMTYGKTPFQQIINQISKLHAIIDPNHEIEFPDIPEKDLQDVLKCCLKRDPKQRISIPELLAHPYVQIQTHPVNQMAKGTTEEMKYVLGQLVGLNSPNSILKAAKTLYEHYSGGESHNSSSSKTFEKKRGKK

SMILES	assay	conditions	quantity	value
CN1CC(Oc2cnc(C#N)cc2-c2ccn3nc(NC(=O)C4CC4)cc3c2)C1	enzyme activity, inhibitor	1 µM	inhibition	12%
Cn1c2c(c3ccc(Cl)c(Cl)c31)C(C#N)C(C)(C)NC2=O (stereo not shown)	thermal stability, DSF	10 µM	ΔTm	1.2 °C
Nc1nc(Nc2ccc(S(N)(=O)=O)cc2)nn1C(=O)c1c(F)cccc1F	cell-free assay	0.5 µM	remaining signal	77.5%
O=C(NC[C@@H]1[C@H]2CN(C(=O)OCc3cc(C(F)(F)F)cc(C(F)(F)F)c3)C[C@@H]12)c1ccc2[nH]nnc2c1	cell-free assay, competition with immobilised ligand	1 µM	remaining binding	91%
O=C1Nc2ccc(Cl)cc2C1=Cc1cc(Cl)c(O)c(Cl)c1	cell-free assay	0.5 µM	remaining signal	84.4%
Cn1c2c(c3ccc(Cl)c(Cl)c31)C(C#N)C1(CCCCC1)NC2=O (racemic)	thermal stability, DSF	10 µM	ΔTm	0.7 °C
C#Cc1cccc(Nc2ncnc3cc(OCCOC)c(OCCOC)cc23)c1	cell-free assay	0.5 µM	remaining signal	91.8%
Cc1ccc(C(=O)NCc2ccsc2)cc1C#Cc1cn(C(C)C)c2ncnc(N)c12	enzyme activity, inhibitor	1 µM	activity vs control	93%
NS(=O)(=O)c1cc(NC(=O)C2(c3ccccc3Cl)CC2)ccc1Oc1cccc(Cl)c1	cell-free assay, competition with immobilised ligand	1 µM	remaining binding	100%
COc1cc(Nc2cnc(C#N)c(O[C@H](C)CN(C)C)n2)ncc1-c1cnn(C)c1	enzyme activity, inhibitor, radiometric	10 µM	remaining activity	74%
Cn1c2c(Cl)c(Cl)ccc2c2cn[nH]c(=O)c21	thermal stability, DSF	10 µM	ΔTm	0.6 °C
Cc1c[nH]c2nccc(Oc3c(F)cc(Nc4cc(Cl)nc(N)n4)cc3F)c12	cell-free assay, competition with immobilised ligand	0.1 µM	remaining binding	96%
Cn1c(=O)n(-c2ccc(C(C)(C)C#N)cc2)c2c3cc(-c4cnc5ccccc5c4)ccc3ncc21	enzyme activity, inhibitor	10 µM	remaining activity	91%
CC(C)(O)[C@H]1CC[C@H](Nc2ccc3ncc(-c4cccc(C(F)(F)F)c4)n3n2)CC1	enzyme activity, inhibitor	1 µM	remaining activity	79.8%
FC(F)(F)c1ccc2c(c1)nc(-c1cccnc1)n2C1CC1	cell-free assay, competition with immobilised ligand	1 µM	remaining binding	100%
Oc1cccc(-c2nc(N3CCOCC3)c3oc4ncccc4c3n2)c1	cell-free assay	0.5 µM	remaining signal	93.3%
CCS(=O)(=O)c1cc2cc(C[C@](O)(CC(C)(C)c3ccc(F)cc3C(N)=O)C(F)(F)F)[nH]c2cn1	cell-free assay, competition with immobilised ligand	1 µM	remaining binding	99%
CC(C)(C)c1nc(-c2cccc(NS(=O)(=O)c3c(F)cccc3F)c2F)c(-c2ccnc(N)n2)s1	enzyme activity, inhibitor, radiometric	1 µM	remaining activity	92%
O=C(Nc1cccnn1)N1CCC(=Cc2cccc(Oc3ccc(C(F)(F)F)cn3)c2)CC1	cell-free assay, competition with immobilised ligand	1 µM	remaining binding	100%
Cn1c2c(c3ccc(Cl)c(Cl)c31)C(C#N)C1(CCN(C(=O)OC(C)(C)C)CC1)NC2=O (racemic)	thermal stability, DSF	10 µM	ΔTm	0 °C
Cc1nccc(COC(=O)N2C[C@@H]3[C@@H](CNC(=O)c4ccc5[nH]nnc5c4)[C@@H]3C2)n1	cell-free assay, competition with immobilised ligand	1 µM	remaining binding	89%
FC(F)(F)Oc1cccc(-c2cnc3ccc(-c4ccncc4)nn23)c1	enzyme activity, inhibitor, radiometric	5 µM	activity vs control	67%
